“And” between values parts separate entries of the source, which are not always exact repeats. Equal entries are not always repeated.
Columns and labels:
[1] = Half life in CEM cell extracts (25 uM, 37 degree C); format: ADME, CCRF-CEM; conditions: human
Summary of the method: (§1)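 Incubated at 25 µM initial concentration and 37 °C in full CEM cell extract, in RPMI 1640 with 10% heat-inactivated fetal calf serum, or in freshly withdrawn human serum. Aliquots analysed by on-line cleaning HPLC (precolumn deproteinization) with UV at 260 nm. Relative concentrations came from peak areas. Half-lives were derived from kinetic model fits: pseudo-first-order or substrate inhibition.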

[2] = Half life in culture medium (25 uM, 37 degree C); format: ADME; summary of the method: as §1
[3] = Selectivity index which is the ratio between CC50 and EC50; format: functional
C8166 [4] = test: Effective dose to achieve 50% protection of C8166 cells acutely infected with HIV-2 strain IIIB; format: functional, cell-based; conditions: Homo sapiens, in the assay text read “HIV-2 strain CBL-20” for “HIV-2 strain IIIB”
Summary of the method: (§2)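 Inhibition of virus-induced cytopathogenicity in acutely infected cells. HIV-1 IIIB in MT-4 cells at 100 CCID50; HIV-2 CBL-20 in C8166 cells at 1000 CCID50. 1 × 10^4 cells per well with various compound concentrations, 4 days at 37 °C, viability by MTT. EC50 is the dose giving 50% protection. Mean of three independent determinations.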

C8166 [5] = test: Ability to reduce 50% viability of C8166 cells acutely infected with HIV-2 strain IIIB; format: functional; conditions: Homo sapiens, in the assay text read “HIV-2 strain CBL-20” for “HIV-2 strain IIIB”
Summary of the method: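 Cytotoxicity in mock-infected cells run in parallel with the antiviral assay: 1 × 10^4 MT-4 or C8166 cells per well with or without various compound concentrations, 4-day incubation at 37 °C, viable cells counted by MTT. CC50 is the dose reducing viability by 50% at day 4. Mean of three independent determinations; variation among duplicates <22%.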

MT4 [6] = test: Ability to reduce 50% viability of mock-infected MT-4 cells; conditions: Homo sapiens
MT4 [7] = test: Effective dose to achieve 50% protection of MT-4 cells from acutely infected HIV-1 strain IIIB; format: functional, cell-based; conditions: Homo sapiens; summary of the method: as §2

SMILES	half-life at 25 µM [1] [h]	half-life at 25 µM [2] [h]	SI [3]	EC50 (C8166 [4]) [nM]	CC50 (C8166 [5]) [nM]	CC50 (MT4 [6]) [nM]	EC50 (MT4 [7]) [nM]
CC(=O)SCCOP(=O)(OCCSC(C)=O)OCC1OC(n2cc(C)c(=O)[nH]c2=O)CC1N=[N+]=[N-] (stereo not given)	< 0.1	9					
Cc1cn([C@H]2C[C@H](N=[N+]=[N-])[C@@H](CO)O2)c(=O)[nH]c1=O [ZIDOVUDINE]			30000 and > 83000	6	> 500000	150000	5
Cc1cn(C2CC(N=[N+]=[N-])C(COP(=O)(OCCSC(=O)C(C)(C)C)OCCSC(=O)C(C)(C)C)O2)c(=O)[nH]c1=O (stereo not given)	1	103	600 and 245				
